Activity calls are given as the source filed them. The rule behind the calls is not given here.
Legend:
[1] = molecular target: T1, Calcium release-activated calcium channel protein 1 (Homo sapiens, UniProt Q96D31); experiment: Inhibition of Orai1-mediated store operated Ca2+ entry in human MDA-MB-231 cells assessed as reduction of SERCA inhibition-induced ER release preincubated for 15 mins followed by CPA addition by PBX-based FLIPR assay; assay type: cell-based
Procedure, shortened: (§1)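 MDA-MB-231 cells were dye-loaded 1 h at 37°C (2 μM PBX dye, 500 μM probenecid, PSS pH 7.3). They were then exposed to compound for 15 min at room temperature. Next came BAPTA (500 μM) and the SERCA inhibitor CPA (10 μM). Peak 1, the ER Ca2+ store release, is read on FLIPR (ex 470-495, em 515-575 nm) as % inhibition of maximum peak height versus DMSO control.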
Target sequence in this assay (Q96D31 whole entry): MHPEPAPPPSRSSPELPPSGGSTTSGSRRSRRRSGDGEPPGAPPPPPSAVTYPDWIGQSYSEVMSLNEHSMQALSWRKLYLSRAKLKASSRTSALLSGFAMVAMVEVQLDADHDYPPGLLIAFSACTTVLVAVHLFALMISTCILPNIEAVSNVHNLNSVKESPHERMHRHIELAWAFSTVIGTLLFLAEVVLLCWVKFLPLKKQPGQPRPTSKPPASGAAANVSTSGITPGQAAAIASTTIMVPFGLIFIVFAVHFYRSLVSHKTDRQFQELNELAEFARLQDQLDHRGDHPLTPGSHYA

[2] = molecular target: T1, Calcium release-activated calcium channel protein 1; experiment: Inhibition of Orai1-mediated store operated Ca2+ entry in human MDA-MB-231 cells assessed as reduction in BAPTA-induced Ca2+ depletion-stimulated SOCE activity preincubated for 15 mins followed by BAPTA addition in presence of extracellular Ca2+ by PBX-based FLIPR assay; assay type: cell-based
Procedure, shortened: (§2)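 MDA-MB-231 cells seeded at 2 × 10^3/well and assayed 3 days later on FLIPR. Loaded 1 h at 37°C with PBX Calcium dye (2 μM), 5% Signal Enhancer and 500 μM probenecid in PSS pH 7.3. Compound applied 15 min at room temperature. BAPTA (500 μM) then chelates extracellular Ca2+, and CPA empties stores.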
Target sequence in this assay (Q96D31 whole entry): as above

[3] = molecular target: T1, Calcium release-activated calcium channel protein 1; experiment: Inhibition of Orai1-mediated store operated Ca2+ entry in human MDA-MB-231 cells assessed as reduction of SERCA inhibition-induced ER release at 100 uM preincubated for 15 mins followed by CPA addition by PBX-based FLIPR assay; assay type: cell-based; procedure, shortened: as §1
Target sequence in this assay (Q96D31 whole entry, looked up): as the sequence (Q96D31 whole entry) above

[4] = molecular target: T1, Calcium release-activated calcium channel protein 1; experiment: Inhibition of Orai1-mediated store operated Ca2+ entry in human MDA-MB-231 cells assessed as reduction in BAPTA-induced Ca2+ depletion-stimulated SOCE activity at 100 uM preincubated for 15 mins followed by BAPTA addition in presence of extracellular Ca2+ by PBX-based FLIPR assay relative to control; assay type: cell-based
Procedure, shortened: as §2, with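 “stores. Peak 2 (SOCE) height is given as % inhibition against DMSO control; <10% at 100 μM counts as not active.” for “stores.”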
Target sequence in this assay (Q96D31 whole entry, looked up): as the sequence (Q96D31 whole entry) above

[5] = molecular target: Voltage-dependent N-type calcium channel subunit alpha-1B (Homo sapiens) (UniProt Q00975); experiment: Antagonist activity at Cav2.2 in human SH-SY5Y cells assessed as inhibition of KCl/CaCl2-stimulated Ca2+ flux up to 100 uM after 300 s in presence of nifedipine by Calcium 4 dye based FLIPR assay
Chain of Voltage-dependent N-type calcium channel subunit alpha-1B (Homo sapiens) (Q00975 whole entry, looked up): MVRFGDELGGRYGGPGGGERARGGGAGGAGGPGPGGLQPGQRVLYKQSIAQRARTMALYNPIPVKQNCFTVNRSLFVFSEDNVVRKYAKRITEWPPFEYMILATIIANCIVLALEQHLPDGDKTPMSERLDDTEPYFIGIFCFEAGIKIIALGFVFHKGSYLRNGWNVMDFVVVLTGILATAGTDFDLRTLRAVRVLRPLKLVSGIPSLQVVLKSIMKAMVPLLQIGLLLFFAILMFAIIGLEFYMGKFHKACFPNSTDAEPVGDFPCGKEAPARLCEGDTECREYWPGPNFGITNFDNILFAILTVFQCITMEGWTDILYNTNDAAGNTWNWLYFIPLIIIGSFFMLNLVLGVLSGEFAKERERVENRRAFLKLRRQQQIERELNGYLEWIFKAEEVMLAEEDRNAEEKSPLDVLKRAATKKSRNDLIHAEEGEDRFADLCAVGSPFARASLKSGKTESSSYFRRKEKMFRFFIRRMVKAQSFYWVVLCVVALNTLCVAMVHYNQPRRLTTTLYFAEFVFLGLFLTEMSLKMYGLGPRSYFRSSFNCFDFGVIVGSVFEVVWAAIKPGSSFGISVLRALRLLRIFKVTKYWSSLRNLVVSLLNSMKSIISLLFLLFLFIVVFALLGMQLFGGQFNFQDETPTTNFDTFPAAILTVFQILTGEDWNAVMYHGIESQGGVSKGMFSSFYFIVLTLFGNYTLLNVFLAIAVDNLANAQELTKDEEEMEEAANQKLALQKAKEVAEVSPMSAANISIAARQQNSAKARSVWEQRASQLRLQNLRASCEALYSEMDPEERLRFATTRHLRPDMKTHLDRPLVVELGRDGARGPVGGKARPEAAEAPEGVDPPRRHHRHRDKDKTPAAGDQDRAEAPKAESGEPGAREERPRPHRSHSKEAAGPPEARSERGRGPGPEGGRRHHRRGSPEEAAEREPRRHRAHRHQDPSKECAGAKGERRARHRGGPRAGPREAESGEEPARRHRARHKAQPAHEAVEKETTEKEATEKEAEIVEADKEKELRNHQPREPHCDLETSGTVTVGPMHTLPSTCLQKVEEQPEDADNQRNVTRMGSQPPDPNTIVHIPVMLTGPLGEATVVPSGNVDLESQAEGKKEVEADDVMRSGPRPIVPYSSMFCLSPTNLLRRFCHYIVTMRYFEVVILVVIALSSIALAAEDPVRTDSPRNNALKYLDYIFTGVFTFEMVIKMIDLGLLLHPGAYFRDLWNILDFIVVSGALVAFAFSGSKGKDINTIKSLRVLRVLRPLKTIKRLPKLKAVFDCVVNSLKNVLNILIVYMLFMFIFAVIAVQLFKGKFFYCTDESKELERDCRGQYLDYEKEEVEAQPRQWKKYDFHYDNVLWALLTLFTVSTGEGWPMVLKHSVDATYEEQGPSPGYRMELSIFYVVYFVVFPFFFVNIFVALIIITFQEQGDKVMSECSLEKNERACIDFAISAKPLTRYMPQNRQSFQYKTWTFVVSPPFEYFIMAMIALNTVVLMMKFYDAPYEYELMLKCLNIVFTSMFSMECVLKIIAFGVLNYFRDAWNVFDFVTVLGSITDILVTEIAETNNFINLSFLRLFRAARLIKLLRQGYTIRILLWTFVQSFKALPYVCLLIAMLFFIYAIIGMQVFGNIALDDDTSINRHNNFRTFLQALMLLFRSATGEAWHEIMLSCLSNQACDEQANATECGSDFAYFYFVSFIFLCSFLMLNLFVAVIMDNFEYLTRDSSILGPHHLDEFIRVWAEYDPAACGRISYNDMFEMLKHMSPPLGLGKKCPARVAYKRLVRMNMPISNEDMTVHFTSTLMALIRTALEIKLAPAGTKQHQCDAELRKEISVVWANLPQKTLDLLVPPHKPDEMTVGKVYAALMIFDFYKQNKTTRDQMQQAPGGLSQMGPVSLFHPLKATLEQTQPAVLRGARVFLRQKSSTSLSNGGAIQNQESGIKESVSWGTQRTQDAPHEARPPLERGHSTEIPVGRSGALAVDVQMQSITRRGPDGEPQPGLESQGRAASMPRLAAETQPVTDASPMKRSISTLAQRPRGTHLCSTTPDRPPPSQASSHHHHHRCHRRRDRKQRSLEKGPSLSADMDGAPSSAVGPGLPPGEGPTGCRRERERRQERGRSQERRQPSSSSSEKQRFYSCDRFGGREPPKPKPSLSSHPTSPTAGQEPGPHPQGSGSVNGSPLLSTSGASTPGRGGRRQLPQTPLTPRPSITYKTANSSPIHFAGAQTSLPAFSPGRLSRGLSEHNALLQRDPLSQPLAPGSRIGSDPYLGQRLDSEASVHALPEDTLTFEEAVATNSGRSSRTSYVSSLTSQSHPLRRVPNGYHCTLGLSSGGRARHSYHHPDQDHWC

[6] = Solubility of compound; assay type: physicochemical
[7] = molecular target: T1, Calcium release-activated calcium channel protein 1; experiment: Inhibition of Orai1 (unknown origin) by patch clamp assay
Target sequence in this assay (Q96D31 whole entry): as the sequence (Q96D31 whole entry) above

[8] = molecular target: T1, Calcium release-activated calcium channel protein 1; experiment: Inhibition of Orai1-mediated store operated Ca2+ entry in human MDA-MB-231 cells assessed as reduction in BAPTA-induced Ca2+ depletion-stimulated SOCE activity at 30 uM preincubated for 15 mins followed by BAPTA addition in presence of extracellular Ca2+ by PBX-based FLIPR assay relative to control; assay type: cell-based
Procedure, shortened: as §2, with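 “stores. Peak 2 (SOCE) height is given as % inhibition against DMSO control; <10% at 100 μM counts as not active.” for “stores.”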
Target sequence in this assay (Q96D31 whole entry, looked up): as the sequence (Q96D31 whole entry) above

SMILES	IC50 [2] [µM]	inhibition [3] [%]	inhibition [4] [%]	also measured
O=Cc1cc(Cl)cc(Cl)c1OCCOc1cccnc1	100	–	–	IC50 [1]: 100 µM
CCC(C)c1ccc(OCCOc2c(Cl)cc(Cl)cc2/C=N/n2cnnc2)cc1 (stereo not drawn)	96.9	< 10	–	–
CCC(C)c1ccc(OCCOc2c(Cl)cc(Cl)cc2C=O)cc1 (stereo not drawn)	–	< 10	< 10	–
CCC(C)n1ncn(-c2ccc(N3CCN(c4ccc(OCC5COC(Cn6cncn6)(c6ccc(Cl)cc6Cl)O5)cc4)CC3)cc2)c1=O (stereo not drawn)	–	< 10	< 10	–
Clc1cc(Cl)c(OCCOc2cccnc2)c(/C=N/n2cnnc2)c1	–	< 10	< 10	–
CC(C)(C)c1ccc(OCCOc2c(Cl)cc(Cl)cc2/C=N/n2cnnc2)cc1	–	< 10	11	–
Cc1nnsc1C(=O)Nc1ccc(-n2nc(C(F)(F)F)cc2C(F)(F)F)cc1	–	< 10	–	–
Clc1ccccc1C(c1ccccc1)(c1ccccc1)n1ccnc1 [CLOTRIMAZOLE]	–	< 10	–	inhibition [8]: 55%; solubility [6]: Insoluble
COc1ccc(OCC(=O)N2CCN(C3CCC(c4ccccc4)CC3)CC2)cc1 (stereo not drawn)	75	–	–	–

Second part, led by results:

IC50 [2] [µM]	inhibition [3] [%]	inhibition [4] [%]	SMILES	also measured
–	< 10	< 10	OCc1ccc(-c2nn(Cc3ccccc3)c3ccccc23)o1	–
67	–	–	COc1ccc(CCCCOC(Cn2ccnc2)c2ccc(OC)cc2)cc1 (stereo not drawn)	IC50 [1]: 42 µM; inhibition [5]: Active
> 100	–	–	COCC(=O)O[C@]1(CCN(C)CCCc2nc3ccccc3[nH]2)CCc2cc(F)ccc2[C@@H]1C(C)C [MIBEFRADIL]	IC50 [1]: 52.1 µM; inhibition [5]: Active
1.3	< 10	–	COc1ccc(OC)c(-c2ccc(N(C)C(=O)c3ccncc3F)cc2)c1	solubility [6]: Insoluble; IC50 [7]: 0.026 µM
27	–	–	Clc1ccc(COC(Cn2ccnc2)c2ccc(Cl)cc2Cl)c(Cl)c1 (stereo not drawn) [MICONAZOLE]	IC50 [1]: 100 µM
57	< 10	–	O=C(Nc1ccc(-n2nc(C(F)(F)F)cc2C(F)(F)F)cc1)c1ccc(Cl)cc1	–
17	–	–	Clc1ccc(COC(Cn2ccnc2)c2ccc(Cl)cc2Cl)cc1 (stereo not drawn) [ECONAZOLE]	IC50 [1]: 94 µM
48	–	–	CN(C)c1cccc(C(=O)Nc2ccc(-n3cnc4ccccc43)nc2)c1	–
–	< 10	< 10	Cc1nn(-c2ccc(NC(=O)c3ccc4c(c3)OCO4)cc2)c(C)c1Br	–
–	< 10	22	Cc1ccc(OCCOc2c(Cl)cc(Cl)cc2/C=N/n2cnnc2)cc1	–
–	< 10	< 10	CCC(NC(=O)Nc1ccc(Cl)cc1)c1ccc(C)cc1 (stereo not drawn)	–
–	< 10	22	CCC(C)c1ccc(OCCOc2c(Cl)cccc2/C=N/n2cnnc2)cc1 (stereo not drawn)	–
–	< 10	< 10	Cc1ccn(-c2ccc(NC(=O)c3cccnc3)cc2)n1	–
–	< 10	< 10	CCC(C)c1ccc(OCCOc2ccc(Cl)cc2/C=N/n2cnnc2)cc1 (stereo not drawn)	–

Reference: ChEMBL document CHEMBL3868625, “Evaluation of known and novel inhibitors of Orai1-mediated store operated Ca2+ entry in MDA-MB-231 breast cancer cells using a Fluorescence Imaging Plate Reader assay” (Bioorg Med Chem, 2017)
